ChEMBL document CHEMBL3779787, “Amorfrutin C Induces Apoptosis and Inhibits Proliferation in Colon Cancer Cells through Targeting Mitochondria” (J Nat Prod, 2016)
Active and inactive are the calls of the source. The calls are words filed in the database; no cut-off is given here.

How the values were obtained:
HT-29 [1] = assay: Induction of apoptosis in human HT-29 cells assessed as increase in caspase 3/7 activity at 30 uM after 2 hrs by luminescent assay relative to control; format: functional
Outline: (§1)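 HT-29 cells exposed to compound 2 h; effector/initiator caspase enzymatic activity measured by luminescent assays, normalized to control treatment; means ± SEM, n = 4.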

T84 = assay: Antiproliferative activity against human T84 cells assessed as cellular DNA content after 96 hrs by CyQUANT NF fluorescence assay; format: functional, cell-based; details: T84, 96 h
Outline: (§2)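 Cells seeded at 750 (HT-29), 250 (PC-3) or 900 (T84, MCF7) cells/well, treated next day with concentration series for 72 h (HT-29, PC-3) or 96 h (T84, MCF7). Relative cell number from cellular DNA content by fluorescent DNA-binding dye. Variable-slope fit; efficiency = maximal inhibition (100% − Bottom) vs untreated; IC50 relative to the compound's own maximal efficiency.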

[2] = Antiproliferative activity against human PC3 cells assessed as cellular DNA content after 72 hrs by CyQUANT NF fluorescence assay; format: functional, cell-based; details: PC-3, 72 h; outline: as §2
MCF7 = assay: Antiproliferative activity against human MCF7 cells assessed as cellular DNA content after 96 hrs by CyQUANT NF fluorescence assay relative to control; format: functional; outline: as §2
HT-29 [3] = assay: Downregulation of cyclin D3 expression in human HT-29 cells at 10 uM after 48 hrs by immunoblotting method; format: functional, cell-based
Outline: (§3)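 HT-29 exposed to 10 μM for 48 h; whole-cell lysates immunoblotted for the indicated proteins (total and cleaved PARP for the apoptosis line).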

HT-29 [4] = assay: Downregulation of cyclin E2 expression in human HT-29 cells at 10 uM after 48 hrs by immunoblotting method; format: functional, cell-based; outline: as §3
HT-29 [5] = assay: Downregulation of CDK6 expression in human HT-29 cells at 10 uM after 48 hrs by immunoblotting method; format: functional, cell-based; outline: as §3
HT-29 [6] = assay: Induction of cell cycle arrest in human HT-29 cells assessed as accumulation at G2/M phase at 10 uM by flow cytometry (reference value: 21%); format: functional
HT-29 [7] = assay: Induction of apoptosis in human HT-29 cells assessed as increase in caspase 9 activity at 30 uM after 2 hrs by luminescent assay relative to control; format: functional; outline: as §1
HT-29 [8] = assay: Induction of apoptosis in human HT-29 cells assessed as cleaved PARP level at 10 uM after 48 hrs; format: functional, cell-based; outline: as §3
HT-29 [9] = assay: Induction of ROS generation in human HT-29 cells at 30 uM by CM-H2DCFDA staining-based fluorescence assay in presence of N-acetylcysteine; format: functional, cell-based
Outline: (§4)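 HT-29 (15 000 cells/well) loaded with 50 μM CM-H2DCFDA in PBS for 30 min at 37 °C, washed, then 60 min in phenol red-free DMEM/F-12. 30 μM compound added alone or with NAC 1 mM, GSH 2.5 mM, D3T 25 μM, α-tocopherol 50 μM or ascorbic acid 500 μM. Fluorescence 485/530 nm read kinetically at 37 °C for 22 h; area under curve; means ± SEM, n = 7.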

HT-29 [10] = assay: Induction of ROS generation in human HT-29 cells at 30 uM by CM-H2DCFDA staining-based fluorescence assay in presence of alpha-tocopherol; format: functional, cell-based; outline: as §4
HT-29 [11] = assay: Antiproliferative activity against human HT-29 cells assessed as cellular DNA content at 20 uM after 48 hrs by CyQUANT NF fluorescence assay in presence of N-acetylcysteine; format: functional, cell-based
Outline: (§5)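 HT-29 given concentration series of test compound with or without antioxidant (NAC 1 mM, GSH 2.5 mM, D3T 25 μM, α-tocopherol 50 μM, ascorbic acid 500 μM) for 48 h. Relative cell number from DNA-binding fluorescent dye; means ± SD, n = 4.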

HT-29 [12] = assay: Antiproliferative activity against human HT-29 cells assessed as cellular DNA content at 20 uM after 48 hrs by CyQUANT NF fluorescence assay in presence of glutathione; format: functional, cell-based; outline: as §5
HT-29 [13] = assay: Antiproliferative activity against human HT-29 cells assessed as cellular DNA content at 20 uM after 48 hrs by CyQUANT NF fluorescence assay in presence of alpha-tocopherol; format: functional, cell-based; outline: as §5
HT-29 [14] = assay: Antiproliferative activity against human HT-29 cells assessed as cellular DNA content at 20 uM after 48 hrs by CyQUANT NF fluorescence assay in presence of ascorbic acid; format: functional, cell-based; outline: as §5
HT-29 [15] = assay: Induction of apoptosis in human HT-29 cells at 30 uM after 24 hrs by annexin V-FLUOS/propidium iodide staining-based flow cytometry in presence of N-acetylcysteine; format: functional, cell-based
Outline: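 HT-29 treated 24 h with 30 μM with or without antioxidant (NAC 1 mM, D3T 25 μM). Apoptosis by annexin V/propidium iodide flow cytometry; means ± SEM, n = 3.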

HT-29 [16] = assay: Induction of apoptosis in human HT-29 cells at 30 uM after 24 hrs by annexin V-FLUOS/propidium iodide staining-based flow cytometry in presence of alpha-tocopherol; format: functional, cell-based
Outline: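 HT-29 cells co-incubated 24 h with 30 μM compound and antioxidant: glutathione 2.5 mM, α-tocopherol 50 μM, or ascorbic acid 500 μM. Phosphatidylserine externalization measured by annexin V-FLUOS/propidium iodide staining and flow cytometry. Means ± SEM, n = 3.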

HT-29 [17] = assay: Antiproliferative activity against human HT-29 cells assessed as cellular DNA content after 72 hrs by CyQUANT NF fluorescence assay in presence of irinotecan; format: functional, cell-based
Outline: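 HT-29 exposed 72 h to concentration series of mixtures at ratios 7:0 through 0:7 with the partner drug. Relative cell number from DNA-content fluorescence. IC70 = concentration giving 70% inhibition of total cells (means ± SD, n = 4); isobolograms by Loewe additivity, CI(M) = IC70(Mx)/IC70(x) + IC70(My)/IC70(y).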

HT-29 [18] = assay: Induction of apoptosis in human HT-29 cells assessed as increase in phosphatidylserine externalization at 10 uM after 48 hrs by flow cytometry in presence of alphaFas; format: functional, cell-based
Outline: (§6)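 HT-29 exposed 48 h to 10 μM compound, αFAS (10 ng/mL), TRAIL (30 ng/mL) or combinations. Phosphatidylserine externalization by annexin V flow cytometry. Expected combination effects from Bliss independence; means ± SEM, n = 4.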

HT-29 [19] = assay: Induction of apoptosis in human HT-29 cells assessed as increase in phosphatidylserine externalization at 10 uM after 48 hrs by flow cytometry in presence of TNF-related apoptosis inducing ligand; format: functional, cell-based; outline: as §6
HT-29 [20] = assay: Induction of apoptosis in human HT-29 cells assessed as opening of mitochondrial permeability transition pore at 30 uM after 30 mins calcein/CoCl2 staining-based fluorescence assay in presence of cyclosporinA; format: functional, cell-based
Outline: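 Trypsinized HT-29 (10^6 cells/mL) in HBSS/Ca with 10 nM calcein and 400 μM CoCl2. Pretreated 60 min at 37 °C with 2 μM cyclosporin A or vehicle, then test compound for 30 min at 37 °C. Washed; mitochondrial calcein fluorescence by flow cytometry; means ± SEM, n = 6.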

With `COc1c(CC=C(C)C)c(O)c(C(=O)O)c(CCc2ccccc2)c1CC=C(C)C` the “fold change (FC)” value (HT-29 [1]) was 2, the IC50 (T84) was 11 µM and the IC50 [2] was 16 µM. For the same compound, the Efficacy (MCF7) was 92%, the Activity (HT-29 [3]) was “Active” and the Activity (HT-29 [4]) was “Active”. For the same compound, the Activity (HT-29 [5]) was “Active”, the Activity (HT-29 [6]) was 7% and the “fold change (FC)” value (HT-29 [7]) was 3. For the same compound, the Activity (HT-29 [8]) was “Active”, the Activity (HT-29 [9]) was “inactive” and the Activity (HT-29 [10]) was “inactive”. For the same compound, the Activity (HT-29 [11]) was “Active”, the Activity (HT-29 [12]) was “Active” and the Activity (HT-29 [13]) was “Active”. For the same compound, the Activity (HT-29 [14]) was “Active”, the Activity (HT-29 [15]) was “Active” and the Activity (HT-29 [16]) was “Active”. For the same compound, the Activity (HT-29 [17]) was “Active”, the Activity (HT-29 [18]) was “Active” and the Activity (HT-29 [19]) was “Active”. The Activity (HT-29 [20]) was “inactive”.
